Data on five compounds can be found in ChEMBL document CHEMBL1143373, “Novel 6-methanesulfonamide-3,4-methylenedioxyphenyl-N-acylhydrazones: orally effective anti-inflammatory drug candidates” (Bioorg Med Chem, 2009).

Assay [1] deals with Rattus norvegicus. Kind of assay: Antiinflammatory activity in Wistar rat assessed as inhibition of carrageenan-induced paw edema volume at 300 umol/kg, po administered 1 hrs prior to carrageenan challenge measured after 3 hrs. It is filed as functional. The arrangement: scale not given: the % may be the effect or the level left. The essentials:
(§1)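 Fasted Wistar rats of both sexes (150–200 g), given compound orally as a suspension in 5% arabic gum in saline. One hour later, 1% carrageenan (1 mg/paw) injected subplantar into one hind paw, saline into the other. Volumes measured by glass plethysmometer at 3 h. Edema taken as the carrageenan-minus-saline paw difference, expressed as % inhibition vs vehicle. n = 8–10.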

For assay [2], the system named is Rattus norvegicus. Kind of assay: Antiinflammatory activity in po dosed Wistar rat assessed as inhibition of carrageenan-induced paw edema volume administered 1 hrs prior to carrageenan challenge measured after 3 hrs. The format is functional. The method in brief:
as §1
A general note: The carrageenan paw model is a standard test of acute inflammation.

Assay [3] concerns Rattus norvegicus. Kind of assay: Antiinflammatory activity against arachidonic acid-induced ear edema in Wistar rat. The format is functional, organism-based.
The test system of assay [4] is Rattus norvegicus. Kind of assay: Antihyperalgesic activity in Wistar rat assessed as inhibition of carrageenan-induced thermal hyperalgesia at 300 umol/kg, po by hotplate test. It is filed as functional, organism-based. The essentials: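 Fasted Wistar rats of both sexes (150–200 g), dosed orally with 300 µmol/kg as a suspension in 5% arabic gum in saline (vehicle controls). Carrageenan 1% (1 mg/paw) injected subplantar 1 h later. Hot plate held at 51 °C, cut-off 20 s. Left hind paw withdrawal latency read at 0, 30, 60, 120, 180 and 240 min post-challenge. Hyperalgesia taken as the latency drop from time 0. n = 8 per group.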

The subject of assay [5] is Mus musculus. Kind of assay: Antinociceptive activity in mouse assessed as inhibition of acetic acid-induced constrictions at 300 umol/kg, po. It is filed as functional. On the set-up: scale not given: the % may be the effect or the level left.
For assay [6], the system named is Mus musculus. Kind of assay: Antinociceptive activity against formalin-induced pain in mouse assessed as inhibition of paw licking response during inflammatory phase at 300 umol/kg, po measured 15 to 30 mins after formalin injection. The format is functional. On the set-up: scale not given: the % may be the effect or the level left. The method in brief:
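Mice received 20 µL of 2.5% formalin subplantar in the hind paw. The inflammatory (second) phase was recorded 15–30 min after injection.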

Assay [7] concerns the target Prostaglandin G/H synthase 1 (Homo sapiens, UniProt P23219). Kind of assay: Inhibition of COX1 in human whole blood assessed as TXB2 production by enzyme immunoassay. It is filed as tissue-based.
For assay [8], the target named is T1, Prostaglandin G/H synthase 2 (Homo sapiens, UniProt P35354).
T1 sequence (P35354 whole entry): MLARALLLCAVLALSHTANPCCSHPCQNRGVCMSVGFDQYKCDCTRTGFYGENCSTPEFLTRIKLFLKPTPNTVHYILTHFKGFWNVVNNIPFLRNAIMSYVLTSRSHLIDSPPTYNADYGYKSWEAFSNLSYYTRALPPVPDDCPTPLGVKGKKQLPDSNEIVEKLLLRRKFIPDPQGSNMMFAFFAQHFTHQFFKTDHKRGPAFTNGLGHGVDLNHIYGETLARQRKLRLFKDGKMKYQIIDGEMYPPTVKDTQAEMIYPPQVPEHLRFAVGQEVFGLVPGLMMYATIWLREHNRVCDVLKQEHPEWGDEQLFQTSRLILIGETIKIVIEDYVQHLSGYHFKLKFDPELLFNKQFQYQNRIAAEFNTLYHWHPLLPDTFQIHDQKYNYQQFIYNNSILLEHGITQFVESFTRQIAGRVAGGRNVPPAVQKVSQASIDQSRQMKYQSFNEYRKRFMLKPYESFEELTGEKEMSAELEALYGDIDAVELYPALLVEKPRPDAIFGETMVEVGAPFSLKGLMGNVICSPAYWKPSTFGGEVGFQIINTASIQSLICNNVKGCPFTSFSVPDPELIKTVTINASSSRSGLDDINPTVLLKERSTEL
Kind of assay: Inhibition of COX2 in LPS-stimulated human whole blood assessed as TXB2 production by enzyme immunoassay. It is filed as tissue-based.

Activity calls are given as the source filed them.

Prostaglandin G/H synthase 1, sequence (P23219 whole entry): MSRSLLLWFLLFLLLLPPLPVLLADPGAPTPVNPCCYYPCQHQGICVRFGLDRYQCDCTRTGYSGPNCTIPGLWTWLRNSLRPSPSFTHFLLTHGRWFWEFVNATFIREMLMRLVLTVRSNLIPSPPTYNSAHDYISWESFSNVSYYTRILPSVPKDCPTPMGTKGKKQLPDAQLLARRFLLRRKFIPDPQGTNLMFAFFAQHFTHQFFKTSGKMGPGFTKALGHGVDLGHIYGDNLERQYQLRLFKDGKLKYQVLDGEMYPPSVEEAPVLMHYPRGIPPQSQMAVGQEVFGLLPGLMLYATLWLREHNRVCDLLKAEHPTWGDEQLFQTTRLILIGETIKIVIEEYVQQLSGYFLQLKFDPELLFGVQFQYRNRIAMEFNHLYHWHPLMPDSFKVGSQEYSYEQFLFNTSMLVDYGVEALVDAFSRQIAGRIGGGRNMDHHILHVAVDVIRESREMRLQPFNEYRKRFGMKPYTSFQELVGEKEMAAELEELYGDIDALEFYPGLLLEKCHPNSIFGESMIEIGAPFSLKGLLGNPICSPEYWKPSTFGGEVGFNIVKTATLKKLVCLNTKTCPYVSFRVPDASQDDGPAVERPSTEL

For the compound `CS(=O)(=O)Nc1cc2c(cc1C(=O)N/N=C/c1cccs1)OCO2`, in the assay with Rattus norvegicus [1], the Activity is 36%.

For `CS(=O)(=O)Nc1cc2c(cc1C(=O)N/N=C/c1ccco1)OCO2`, in the assay with Rattus norvegicus [1], the Activity was 37.9%.

Consider `CS(=O)(=O)Nc1cc2c(cc1C(=O)N/N=C/c1ccccc1)OCO2`, for which the Activity amounted to 59.6% with Rattus norvegicus [1], 70% in the assay on Mus musculus [5] and 48.7% in the assay on Mus musculus [6]. In the assay with Rattus norvegicus [2], the ED50 – broadly, the dose at which the effect has come halfway, by size or by number of responders – came to 97.8 µmol/kg. Besides, the outcome in the assay with Rattus norvegicus [3] and in the assay with Rattus norvegicus [4] was Active. Further, the IC50 – broadly, the point on the concentration scale where inhibition reaches its midpoint – in assay [7] was 4.1 µM; in assay [8], 10.2 µM.

Regarding `O=C(N/N=C/c1cccs1)c1ccc2c(c1)OCO2`, the Activity in the assay on Rattus norvegicus [1] is 29.7%.

As to `CS(=O)(=O)Nc1ccc([N+](=O)[O-])cc1Oc1ccccc1` [NIMESULIDE], the Activity with Rattus norvegicus [1] turned out to be 57.5%; in the assay on Mus musculus [6], 58.5%.
